The subject of experiment [1] is Mus musculus. Briefly: Effect on triglycerides from CF1 male mice after 16 days at a dose of 60 (mg/kg/day). Format: functional. In outline: (§1)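 Dosing was ip in CF₁ male mice (~25 g) for 16 days, with compound suspended in 1% carboxymethylcellulose. Liver was then taken and homogenised to 10% in 0.25 M sucrose with 0.001 M EDTA. Lipid was extracted from a 2 mL aliquot by the Folch and Bligh–Dyer methods and total mg of lipid was weighed. Cholesterol (Liebermann–Burchard), triglycerides (kit), neutral lipids and phospholipids were then measured; N = 6; reported as % of vehicle control.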

The test system of experiment [2] is Mus musculus. In words: Effect on Serum cholesterol levels on CF1 male mice at a dose of 25 (mg/kg)/day after 9 days. The format is functional. In outline: (§2)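 CF1 male mice (~25 g), drug suspended in 1% carboxymethylcellulose in water, given ip daily for 16 days; n = 6; vehicle control. Tail-vein blood on days 9 and 16, serum cholesterol by modified Liebermann–Burchard reaction; day-14 serum triglyceride by commercial kit; expressed as % control.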

For experiment [3], the system named is Rattus norvegicus. Briefly: Effect on cholesterol chylomicrons Holtzman rats after 14 days administration. The format is functional. In outline:
(§3)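 Holtzman male rats (~400 g) given drug at 20 (mg/kg)/day for 14 days; on day 14 blood taken from the abdominal aorta and serum separated by centrifugation at 3500 rpm; lipid and protein content of the lipoprotein fractions measured.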

In experiment [4] the test system is Rattus norvegicus. Briefly: Effect on Serum cholesterol levels on Holtzman rats at a dose of 20 (mg/kg)/day after 16 days. The format is functional. In short, it runs like this:
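Holtzman male rats (~200 g) dosed orally by intubation needle daily for 16 days, drug suspended in 1% carboxymethylcellulose; n = 6; vehicle control. Tail-vein serum cholesterol on days 9 and 16 by modified Liebermann–Burchard reaction; day-14 serum triglyceride by commercial kit; % control.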

The test system of experiment [5] is Rattus norvegicus. Briefly: Effect on low density neutral lipids Holtzman rats after 14 days administration. Format: functional. In outline: as §3
Experiment [6] concerns Rattus norvegicus. Briefly: Effect on low density Protein Holtzman rats after 14 days administration. Format: functional. In short, it runs like this:
as §3

In experiment [7] the test system is Mus musculus. Briefly: In vitro effect on CF1 male mouse on Fatty acid synthetase after 16 days at a dose of 10 (mg/kg)/day. The format is functional. In short, it runs like this:
(§4)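 In vivo enzyme study. CF₁ male mice were dosed ip for 16 days in 1% CMC, and liver was homogenised to 10% in 0.25 M sucrose with 0.001 M EDTA. Enzymes assayed: acetyl-CoA synthetase as hydroxamate at 540 nm after 30 min at 37 °C; HMG CoA reductase with [1-¹⁴C]acetate in 9000g supernatant for 60 min at 37 °C; fatty acid synthetase with [2-¹⁴C]malonyl-CoA; acyltransferase with [³H]glycerol 3-phosphate and microsomes for 10 min; phosphatidate phosphohydrolase as released phosphate at 820 nm after 30 min. N = 6; reported as % control.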

In experiment [8] the test system is Mus musculus. Briefly: Effect on neutral lipids from CF1 male mice after 16 days at a dose of 10 (mg/kg/day). The format is functional. In short, it runs like this: as §1
Experiment [9] is filed under the species Mus musculus. Briefly: Effect on Serum triglceride levels on Hyperlipidemic induced mice After 2-week diet. The format is functional. In outline: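 Mice fed atherogenic diet for 2 weeks to raise serum lipids, then given drug at 20 (mg/kg)/day ip for a further 2 weeks; serum cholesterol and triglyceride measured after the diet and after 14 days dosing; n = 6; compared with 1% CMC and diet-only controls; % control.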

Experiment [10] relates to Mus musculus. Briefly: Effect on cholesterol from CF1 male mice after 16 days at a dose of 60 (mg/kg/day). The format is functional. In outline:
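CF1 male mice dosed ip for 16 days at 10–60 (mg/kg)/day; liver taken and 10% homogenate made in 0.25 M sucrose + 0.001 M EDTA; aliquot extracted by Folch and Bligh–Dyer methods, mg lipid weighed, cholesterol measured by Liebermann–Burchard method; n = 6; % of 1% CMC control.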

The subject of experiment [11] is Mus musculus. In words: Effect on Serum cholesterol levels on CF1 male mice at a dose of 100 (mg/kg)/day after 16 days. The format is functional. In outline: as §2
In experiment [12] the test system is Mus musculus. Briefly: In vivo effect on CF1 male mouse on Lipid content after 16 days at a dose of 10 (mg/kg)/day.
Experiment [13] relates to Mus musculus. Briefly: In vitro effect on CF1 male mouse on acyltransferase after 16 days at a dose of 40 (mg/kg)/day. Format: functional. In outline:
as §4

Experiment [14] deals with Rattus norvegicus. Briefly: Effect on very low density cholesterol Holtzman rats after 14 days administration. Format: functional. In short, it runs like this: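 Holtzman male rats (~400 g) received drug at 20 (mg/kg)/day for 14 days. On day 14, blood was collected from the abdominal aorta and serum was separated by centrifugation at 3500 rpm. Lipid content of the lipoprotein fractions was then determined.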

As to `CC(=O)c1ccccc1N1C(=O)c2ccccc2C1=O`, the Control came out at 100% in the experiment with Mus musculus [1]; 74% in the experiment with Mus musculus [2]; 64% in the experiment on Rattus norvegicus [3]; 56% in the experiment on Rattus norvegicus [4]; 49% in the experiment with Rattus norvegicus [5]; 95% in the experiment on Rattus norvegicus [6]. Further, the Control was 106% in the experiment on Mus musculus [7]; 36% in the experiment on Mus musculus [8]; 131% in the experiment filed under Mus musculus [9]; 82% in the experiment with Mus musculus [10]; 26% in the experiment on Mus musculus [11]; 84% in the experiment with Mus musculus [12]. In addition, the Control in the experiment with Mus musculus [13] was determined as 43%; with Rattus norvegicus [14] it was 85%.

These data come from ChEMBL document CHEMBL1122328, “Hypolipidemic activity of phthalimide derivatives. 2. N-phenylphthalimide and derivatives” (1983).
